# Test results from publication PMC6828556 (Biochemical pharmacology, 2017).
# Key:
# 11β-HSD2 [1] = target: T1, 11β-HSD2 (Homo sapiens, UniProt P80365); test: 11β-HSD2 activity in lysates of HEK-293 cells stably expressing human 11β-HSD2; type: biochemical; settings: for inhibition at 20 µM: read-out: inhibition of 11β-HSD2 enzyme activity; for residual 11β-HSD2 activity: 20 μM test substance; for IC25 for 11β-HSD2: as determined in HEK-293 cell lysates
# T1 sequence (P80365 1-405): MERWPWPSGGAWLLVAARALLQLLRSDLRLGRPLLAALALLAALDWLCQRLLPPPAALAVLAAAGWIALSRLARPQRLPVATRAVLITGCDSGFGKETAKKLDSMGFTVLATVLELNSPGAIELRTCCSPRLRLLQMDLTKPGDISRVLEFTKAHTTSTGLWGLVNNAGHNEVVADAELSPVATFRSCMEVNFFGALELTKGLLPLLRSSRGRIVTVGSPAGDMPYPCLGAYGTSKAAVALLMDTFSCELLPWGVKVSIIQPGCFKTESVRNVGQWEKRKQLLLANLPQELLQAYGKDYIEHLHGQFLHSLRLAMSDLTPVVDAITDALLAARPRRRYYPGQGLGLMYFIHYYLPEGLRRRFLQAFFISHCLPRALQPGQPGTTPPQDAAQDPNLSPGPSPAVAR
# Outline: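 Reactions were stopped with excess unlabeled cortisone/cortisol, giving about 20–25% conversion. Products were separated by TLC (chloroform:methanol 9:1) and counted by scintillation. Activity was normalized to vehicle; mean ± SD, ≥3 independent experiments.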
# human 11β-HSD1 = human 11β-HSD1 (Homo sapiens, UniProt P28845); type: biochemical; settings: for activity against 11β-HSD1 (in words): HEK-293 lysates, recombinant human enzyme; for inhibition at 20 µM: read-out: inhibition of 11β-HSD1 enzyme activity
# Chain of human 11β-HSD1 (P28845 whole entry): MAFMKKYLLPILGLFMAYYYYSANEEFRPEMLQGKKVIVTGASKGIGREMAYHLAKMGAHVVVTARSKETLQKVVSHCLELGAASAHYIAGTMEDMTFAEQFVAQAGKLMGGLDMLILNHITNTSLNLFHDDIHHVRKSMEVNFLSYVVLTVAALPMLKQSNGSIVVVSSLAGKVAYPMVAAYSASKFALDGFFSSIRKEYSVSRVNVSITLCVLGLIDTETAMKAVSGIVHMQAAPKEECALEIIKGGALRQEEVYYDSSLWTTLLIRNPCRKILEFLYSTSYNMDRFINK
# Outline: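 Lysates of HEK-293 cells stably co-expressing human 11β-HSD1 and H6PDH (HHH7 clone) were incubated 10 min at 37°C with 200 nM radiolabeled cortisone, 500 μM NADPH and test compound or DMSO vehicle (max 0.1%). Reactions were stopped with excess unlabeled cortisone/cortisol, giving about 20–25% conversion. Steroids were separated by TLC (chloroform:methanol 9:1) and counted by scintillation. Activity was normalized to vehicle; mean ± SD, ≥3 independent experiments. IC50 was skipped when residual activity at 20 μM exceeded 40%.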
# 11β-HSD1 = settings: cited from earlier work
# 11β-HSD2 [2] = settings: cited from earlier work
# human 17β-HSD1 = target: T2, human 17β-HSD1 (Homo sapiens, UniProt P14061); test: 17β-HSD1 activity in lysates of transiently transfected HEK-293 cells; type: biochemical; settings: HEK-293 lysates, 200 nM estrone; data not shown
# T2 sequence (P14061 1-328): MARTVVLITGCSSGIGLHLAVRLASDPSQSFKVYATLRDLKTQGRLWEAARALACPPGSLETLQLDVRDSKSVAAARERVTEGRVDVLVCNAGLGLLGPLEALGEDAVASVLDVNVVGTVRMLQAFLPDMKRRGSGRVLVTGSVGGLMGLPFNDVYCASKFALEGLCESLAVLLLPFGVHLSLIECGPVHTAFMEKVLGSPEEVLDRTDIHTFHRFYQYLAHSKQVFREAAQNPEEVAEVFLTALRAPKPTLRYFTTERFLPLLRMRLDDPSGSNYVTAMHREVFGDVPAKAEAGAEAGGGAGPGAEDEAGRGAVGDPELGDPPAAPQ
# Outline: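 Lysates of HEK-293 cells transiently expressing human 17β-HSD1 were incubated for 10 min at 37°C with 200 nM estrone (containing 50 nCi [2,4,6,7-3H]-estrone), 500 μM NADPH and test compound or DMSO vehicle. Steroids were separated by TLC, and substrate conversion was measured by scintillation counting. Activity was normalized to the vehicle control. Data are mean ± SD from at least three independent experiments.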
# human 17β-HSD2 = target: T3, human 17β-HSD2 (Homo sapiens, UniProt P37059); test: 17β-HSD2 activity in lysates of transiently transfected HEK-293 cells; type: biochemical; settings: HEK-293 lysates, 200 nM estradiol; data not shown
# T3 sequence (P37059 1-387): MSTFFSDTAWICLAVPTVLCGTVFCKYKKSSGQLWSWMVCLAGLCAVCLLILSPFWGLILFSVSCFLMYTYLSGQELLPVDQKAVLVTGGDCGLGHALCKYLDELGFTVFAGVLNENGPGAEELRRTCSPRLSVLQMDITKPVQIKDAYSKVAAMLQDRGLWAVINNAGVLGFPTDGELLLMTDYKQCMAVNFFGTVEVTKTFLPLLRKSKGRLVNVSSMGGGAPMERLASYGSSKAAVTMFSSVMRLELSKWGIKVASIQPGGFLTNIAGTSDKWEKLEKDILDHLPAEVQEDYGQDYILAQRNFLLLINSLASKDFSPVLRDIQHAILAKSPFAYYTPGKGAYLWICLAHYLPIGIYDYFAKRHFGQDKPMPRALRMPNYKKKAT
# Outline: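 Lysates of HEK-293 cells transiently expressing human 17β-HSD2 were incubated for 10 min at 37°C with 200 nM estradiol (containing 50 nCi [2,4,6,7-3H]-estradiol), 500 μM NAD+ and test compound or DMSO vehicle. Steroids were separated by TLC, with conversion quantified by scintillation counting. Results were normalized to the vehicle control. Data are mean ± SD from at least three independent experiments.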
# 11β-HSD2 [3] = target: T1, 11β-HSD2; test: 11β-HSD2 activity in intact SW-620 cells; type: cell-based
# Outline: (§1)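 Cells were grown in DMEM with 10% FBS (SW-620 passages 11–15, MCF-7 passages 19–27) and seeded at 100 000 (SW-620) or 50 000 (MCF-7) per well. After 24 h, medium was replaced by steroid- and serum-free DMEM with vehicle or inhibitor plus radiolabeled cortisol (10 nCi; 50 nM final). Incubation was at 37°C for 4 h (SW-620) or 5 h (MCF-7). Conversion was read by TLC and scintillation counting.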
# 11β-HSD2 [4] = target: T1, 11β-HSD2; test: 11β-HSD2 activity in intact MCF-7 cells; type: cell-based
# Outline: as §1
# 11β-HSD2 [5] = target: T1, 11β-HSD2; type: biochemical; settings: preincubation 0, 5, 20 min at 4°C or 10 min followed by dilution
# Outline: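 Lysates of HEK-293 cells expressing human 11β-HSD2 were preincubated with test compound for 0, 5 or 20 min at 4°C before activity measurement. Alternatively, lysates were preincubated 10 min with compound, then diluted 1:2 or 1:4 before measuring 11β-HSD2 activity (radiolabeled cortisol, NAD+, TLC/scintillation). Data were normalized to DMSO control; mean ± SD, ≥3 independent experiments.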
# [6] = predominately to albumin; cited from earlier work
# [7] = cited from earlier work
# [8] = first trimester exposure, 229 women, 50-800 mg daily, prospective cohort; cited from earlier work
compound,measurement,setting,value
CCCSc1ccc2nc(NC(=O)OC)[nH]c2c1 [Albendazole],activity against 11β-HSD2 (in words),"11β-HSD2 [1]; HEK-293 lysates, recombinant human enzyme",inactive
same,activity against 11β-HSD1 (in words),human 11β-HSD1,inactive
CC(=O)N1CCN(c2ccc(OCC3COC(Cn4ccnc4)(c4ccc(Cl)cc4Cl)O3)cc2)CC1 (centres unmarked) [Ketoconazole],inhibitory effect toward 11β-HSD1 (in words),11β-HSD1,weak inhibitory effects
same,inhibitory effect toward 11β-HSD2 (in words),11β-HSD2 [2],weak inhibitory effects
"CC(O)C(C)n1ncn(-c2ccc(N3CCN(c4ccc(OCC5COC(Cn6cncn6)(c6ccc(Cl)cc6Cl)O5)cc4)CC3)cc2)c1=O (centres unmarked) [OHI, hydroxyitraconazole]",IC50,11β-HSD2 [1],223 ± 31 nM
same,inhibition of human 11β-HSD2 (in words),"11β-HSD2 [1]; 5 μM, HEK-293 lysates, 200 nM cortisol",complete inhibition
same,inhibition of 17β-HSD1 activity,human 17β-HSD1,None of the compounds inhibited 17β-HSD1 or 17β-HSD2 activity
same,inhibition of 17β-HSD2 activity,human 17β-HSD2,None of the compounds inhibited 17β-HSD1 or 17β-HSD2 activity
same,IC50,11β-HSD2 [3],820 ± 180 nM
same,IC50,11β-HSD2 [4],680 ± 200 nM
same,irreversible 11β-HSD2 inhibition,11β-HSD2 [5],excluded
same,plasma protein binding,[6],99.6%
CCN(CC)Cc1cc(Nc2ccnc3cc(Cl)ccc23)ccc1O [amodiaquine],inhibition at 20 µM,11β-HSD2 [1],< 40%
same,inhibition at 20 µM,human 11β-HSD1,< 40%
Clc1ccc(CCC(Cn2ccnc2)Sc2c(Cl)cccc2Cl)cc1 (centres unmarked) [butoconazole],residual 11β-HSD2 activity,11β-HSD2 [1]; HEK-293 lysates,44%
same,inhibition at 20 µM,human 11β-HSD1,≥ 50%
CCN(CC)CCCC(C)Nc1ccnc2cc(Cl)ccc12 (centres unmarked) [chloroquine],inhibition at 20 µM,11β-HSD2 [1],< 40%
same,inhibition at 20 µM,human 11β-HSD1,< 40%
CCC[C@@H]1C[C@@H](C(=O)N[C@@H]([C@H]2O[C@H](SC)[C@H](O)[C@@H](O)[C@H]2O)[C@H](C)Cl)N(C)C1 [clindamycin],inhibition at 20 µM,11β-HSD2 [1],< 40%
same,inhibition at 20 µM,human 11β-HSD1,< 40%
Cc1onc(-c2ccccc2Cl)c1C(=O)N[C@@H]1C(=O)N2[C@@H]1SC(C)(C)[C@@H]2C(=O)O [cloxacillin],inhibition at 20 µM,11β-HSD2 [1],< 40%
same,inhibition at 20 µM,human 11β-HSD1,< 40%
Cc1onc(-c2c(F)cccc2Cl)c1C(=O)N[C@@H]1C(=O)N2[C@@H]1SC(C)(C)[C@@H]2C(=O)O [flucloxacillin],inhibition at 20 µM,11β-HSD2 [1],< 40%
same,inhibition at 20 µM,human 11β-HSD1,< 40%
CC(=O)O[C@H]1C[C@@]2(C)[C@@H](C[C@@H](O)[C@H]3[C@@]4(C)CC[C@@H](O)[C@@H](C)[C@@H]4CC[C@@]32C)/C1=C(\CCC=C(C)C)C(=O)O [fusidic acid],inhibition at 20 µM,11β-HSD2 [1],< 40%
same,inhibition at 20 µM,human 11β-HSD1,< 40%
CCC(C)n1ncn(-c2ccc(N3CCN(c4ccc(OCC5COC(Cn6cncn6)(c6ccc(Cl)cc6Cl)O5)cc4)CC3)cc2)c1=O (centres unmarked) [itraconazole],IC50,11β-HSD2 [1],139 ± 14 nM
same,IC25 for 11β-HSD2,11β-HSD2 [1],78 nM
same,activity against 11β-HSD1 (in words),human 11β-HSD1,inactivity towards 11β-HSD1
same,inhibition of 17β-HSD1 activity,human 17β-HSD1,None of the compounds inhibited 17β-HSD1 or 17β-HSD2 activity
same,inhibition of 17β-HSD2 activity,human 17β-HSD2,None of the compounds inhibited 17β-HSD1 or 17β-HSD2 activity
same,IC50,11β-HSD2 [3],1070 ± 290 nM
same,IC50,11β-HSD2 [4],1190 ± 240 nM
same,irreversible 11β-HSD2 inhibition,11β-HSD2 [5],excluded
same,concentration in fat tissue relative to plasma,[7]; fat tissue,approximately 17 fold
same,duration of treatment needed to reach plasma steady-state levels,[7]; human plasma,15 days
same,"concentration in lung, liver, muscle and kidney relative to plasma","[7]; lung, liver, muscle and kidney",2-3 fold
same,rate of malformations compared to the control,[8],no difference
CCC[C@@H]1C[C@@H](C(=O)N[C@@H]([C@H]2O[C@H](SC)[C@H](O)[C@@H](O)[C@H]2O)[C@@H](C)O)N(C)C1 [lincomycin],inhibition at 20 µM,11β-HSD2 [1],< 40%
same,inhibition at 20 µM,human 11β-HSD1,< 40%
CCOc1ccc2ccccc2c1C(=O)N[C@@H]1C(=O)N2[C@@H]1SC(C)(C)[C@@H]2C(=O)O [nafcillin],inhibition at 20 µM,11β-HSD2 [1],< 40%
same,inhibition at 20 µM,human 11β-HSD1,< 40%
N=C(N)c1ccc(OCCCCCOc2ccc(C(=N)N)cc2)cc1 [pentamidine],inhibition at 20 µM,11β-HSD2 [1],< 40%
same,inhibition at 20 µM,human 11β-HSD1,< 40%
CC[C@@H]([C@H](C)O)n1ncn(-c2ccc(N3CCN(c4ccc(OC[C@@H]5CO[C@@](Cn6cncn6)(c6ccc(F)cc6F)C5)cc4)CC3)cc2)c1=O [posaconazole],IC50,11β-HSD2 [1],460 ± 98 nM
same,IC25 for 11β-HSD2,11β-HSD2 [1],237 nM
same,activity against 11β-HSD1 (in words),human 11β-HSD1,inactivity towards 11β-HSD1
same,inhibition of 17β-HSD1 activity,human 17β-HSD1,None of the compounds inhibited 17β-HSD1 or 17β-HSD2 activity
same,inhibition of 17β-HSD2 activity,human 17β-HSD2,None of the compounds inhibited 17β-HSD1 or 17β-HSD2 activity
same,residual 11β-HSD2 activity,"11β-HSD2 [3]; SW-620 cells, 5 μM",approximately 60%
same,residual 11β-HSD2 activity,"11β-HSD2 [4]; MCF-7 cells, 5 μM",~40%
same,irreversible 11β-HSD2 inhibition,11β-HSD2 [5],excluded
same,plasma protein binding,[6],≥ 98%
same,concentration in pulmonary alveolar cells compared with plasma,[7]; pulmonary alveolar cells,31-42 fold
CCCN(CCC)S(=O)(=O)c1ccc(C(=O)O)cc1 [probenecid],inhibition at 20 µM,11β-HSD2 [1],< 40%
same,inhibition at 20 µM,human 11β-HSD1,< 40%
Clc1ccc(C(Cn2ccnc2)OCc2csc3c(Cl)cccc23)c(Cl)c1 (centres unmarked) [sertaconazole],residual 11β-HSD2 activity,11β-HSD2 [1]; HEK-293 lysates,61%
same,inhibition at 20 µM,human 11β-HSD1,≥ 50%
Clc1ccc(C(Cn2ccnc2)OCc2ccsc2Cl)c(Cl)c1 (centres unmarked) [tioconazole],residual 11β-HSD2 activity,11β-HSD2 [1]; HEK-293 lysates,50%
same,inhibition at 20 µM,human 11β-HSD1,≥ 50%
CC(C)(C)C(=O)C(Oc1ccc(Cl)cc1)n1cncn1 (centres unmarked) [triadimefon],IC50,11β-HSD1; read-out: IC50 as competitive inhibitor of 11β-HSD1,15000 nM
same,Km,11β-HSD1; read-out: Km as substrate of 11β-HSD1,3.5 µM
